In ChEMBL document CHEMBL1156469 (2007):
Activity calls are given as the source filed them. The calls are words filed in the database; no cut-off is given here.

Legend:
Osteoblast [1] = assay: Increase in BMP2 levels in rat primary osteoblast cells at 1 uM after 48 hrs by ELISA; format: functional, cell-based
How it was run: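 Culture medium collected after 48 h treatment at indicated concentrations; BMP-2 sandwich ELISA, 2 h room temperature incubation, HRP-streptavidin with TMB, absorbance at 450 nm; expressed as percent change versus untreated control.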

Osteoblast [2] = assay: Effect on integrin alpha 2b gene expression in rat primary osteoblast cells assessed as expression ratio of treated to untreated control by microarray analysis; format: functional
How it was run: (§1)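 Resveratrol-treated and vehicle-treated primary osteoblasts were profiled on a mouse osteogenesis-focused cDNA array (GEArray Q series) built to track gene expression during osteogenic differentiation. Each gene's signal in treated cells was expressed as a ratio to untreated control.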

MC3T3-E1 [3] = assay: Reversal of increase in ER.DNA complex in mouse MC3T3-E1 cells at 1 uM by RT-PCR in presence of PP2; format: functional, cell-based
How it was run: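 BMP-2 promoter quantified by real-time PCR (45 cycles, 61 °C anneal), reported as IP-to-input Ct ratio. DN-Src by 3 μg vector, PP2 at 10 μM; ICI182780 and tamoxifen at indicated concentrations.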

Osteoblast [4] = assay: Effect on actin beta gene expression in rat primary osteoblast cells assessed as expression ratio of treated to untreated control by microarray analysis; format: functional
[5] = biological target: RAC-alpha serine/threonine-protein kinase (Homo sapiens) (UniProt P31749); assay: Enhancement of Akt inactivation in human MDA-MB-231 cells transfected with dominant negative Akt mutant; format: cell-based
How it was run: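 MDA-MB-231 cells transfected with vector, constitutively active Akt or dominant negative Akt, treated ± compound; analyzed by Western blotting and BMP-2 promoter luciferase activity.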

Osteoblast [6] = assay: Effect on procollagen 9 alpha 3 gene expression in rat primary osteoblast cells assessed as expression ratio of treated to untreated control by microarray analysis; format: functional; how it was run: as §1
MDA-MB-231 [7] = assay: Antitumor activity against human MDA-MB-231 cells xenografted in SCID mouse orthotropic model assessed as inhibition of 17beta estradiol-induced tumor weight at 10 mg/kg for 2 days; format: functional; design: scale not given: the % may be the effect or the level left
How it was run: (§2)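 Tumor cells were inoculated orthotopically into the mammary fat pad of 6-week-old female SCID mice. […] Tumor volume was calculated as LW2/2. Tumor formation was scored as mice with tumors per total (20 per group), and tumor weight as mean ± S.D. Groups were compared by one-way ANOVA with LSD post-hoc comparisons.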

MC3T3-E1 [8] = assay: Inhibition of etoposide-induced apoptosis in mouse MC3T3-E1 cells after 24 hrs by flow cytometry; format: functional, cell-based
How it was run: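 Cells washed in PBS, held 30 min in 0.5% Triton X-100/PBS/0.05% RNase A, then propidium iodide (50 μg/ml) added and kept on ice 15–30 min. Apoptosis is the hypodiploid fraction below the G0/G1 peak, by flow cytometry. Run in triplicate and repeated on three occasions.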

Osteoblast [9] = assay: Effect on procollagen 18alpha 1 gene expression in rat primary osteoblast cells assessed as expression ratio of treated to untreated control by microarray analysis; format: functional; how it was run: as §1
MCF7 [10] = assay: Reduction in anchorage-independent colony formation of human MCF7 cells at 1 uM by soft agar colony forming assay; format: functional, cell-based
How it was run: (§3)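 Seeded in 0.35% noble agar in DMEM/10% FBS over a 0.7% agar bed. Colonies of at least 50 μm counted after 3 weeks under a dissecting microscope, six replicates per treatment. Three separate experiments.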

Osteoblast [11] = assay: Effect on tumor necrosis factor gene expression in rat primary osteoblast cells assessed as expression ratio of treated to untreated control by microarray analysis; format: functional
How it was run: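 GEArray Q series Mouse Osteogenesis cDNA array profiling osteogenic-differentiation genes in treated versus vehicle-treated primary osteoblasts.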

[12] = biological target: T1, Estrogen receptor (Mus musculus) (UniProt P19785); assay: Reversal of increase in DNA-binding activity of ERalpha in nuclear extracts of mouse MC3T3-E1 cells by electrophoretic mobility shift assays in presence of short interfering ER alpha-RNA; format: cell-based
T1 sequence (whole entry): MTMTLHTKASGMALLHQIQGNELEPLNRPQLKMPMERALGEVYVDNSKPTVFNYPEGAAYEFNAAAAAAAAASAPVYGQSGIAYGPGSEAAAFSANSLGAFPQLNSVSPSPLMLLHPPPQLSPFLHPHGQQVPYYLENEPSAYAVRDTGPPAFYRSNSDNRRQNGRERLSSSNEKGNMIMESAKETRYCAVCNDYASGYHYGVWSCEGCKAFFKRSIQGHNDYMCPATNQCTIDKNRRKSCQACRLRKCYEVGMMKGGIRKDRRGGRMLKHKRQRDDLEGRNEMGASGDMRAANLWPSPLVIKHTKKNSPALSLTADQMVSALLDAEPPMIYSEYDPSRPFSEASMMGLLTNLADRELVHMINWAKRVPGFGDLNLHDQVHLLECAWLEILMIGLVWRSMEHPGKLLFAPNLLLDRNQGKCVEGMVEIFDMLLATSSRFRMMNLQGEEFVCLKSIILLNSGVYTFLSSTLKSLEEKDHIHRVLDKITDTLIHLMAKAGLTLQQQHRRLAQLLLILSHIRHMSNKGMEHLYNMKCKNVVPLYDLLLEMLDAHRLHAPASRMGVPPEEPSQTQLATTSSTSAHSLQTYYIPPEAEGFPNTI
How it was run: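 Nuclear extracts of MC3T3-E1 cells. ER-binding probe [α-32P]dCTP end-labeled, 20-min binding at room temperature, 5-fold unlabeled competitor where used. Complexes resolved on 5% nondenaturing PAGE in Tris-borate-EDTA pH 8.3, then autoradiography.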

Osteoblast [13] = assay: Effect on bone morphogenetic protein 3 gene expression in rat primary osteoblast cells assessed as expression ratio of treated to untreated control by microarray analysis; format: functional
T47D = assay: Reduction in anchorage-independent colony formation of human T47D cells at 1 uM by soft agar colony forming assay; format: functional, cell-based; how it was run: as §3
MDA-MB-231 [14] = assay: Reversal of induction of FOXO3a nuclear accumulation in human MDA-MB-231 cells transfected with constitutively activated Akt mutant; format: functional, cell-based
MCF7 [15] = assay: Antitumor activity against human MCF7 cells xenografted in SCID mouse orthotropic model assessed as inhibition of 17beta estradiol-induced tumor formation at 10 mg/kg for 2 days; format: functional; design: scale not given: the % may be the effect or the level left; how it was run: as §2
Osteoblast [16] = assay: Effect on procollagen 3 alpha 1 gene expression in rat primary osteoblast cells assessed as expression ratio of treated to untreated control by microarray analysis; format: functional; how it was run: as §1
Osteoblast [17] = assay: Effect on runt related transcription factor 2 gene expression in rat primary osteoblast cells assessed as expression ratio of treated to untreated control by microarray analysis; format: functional; how it was run: as §1

Chain of RAC-alpha serine/threonine-protein kinase (Homo sapiens) (P31749 whole entry): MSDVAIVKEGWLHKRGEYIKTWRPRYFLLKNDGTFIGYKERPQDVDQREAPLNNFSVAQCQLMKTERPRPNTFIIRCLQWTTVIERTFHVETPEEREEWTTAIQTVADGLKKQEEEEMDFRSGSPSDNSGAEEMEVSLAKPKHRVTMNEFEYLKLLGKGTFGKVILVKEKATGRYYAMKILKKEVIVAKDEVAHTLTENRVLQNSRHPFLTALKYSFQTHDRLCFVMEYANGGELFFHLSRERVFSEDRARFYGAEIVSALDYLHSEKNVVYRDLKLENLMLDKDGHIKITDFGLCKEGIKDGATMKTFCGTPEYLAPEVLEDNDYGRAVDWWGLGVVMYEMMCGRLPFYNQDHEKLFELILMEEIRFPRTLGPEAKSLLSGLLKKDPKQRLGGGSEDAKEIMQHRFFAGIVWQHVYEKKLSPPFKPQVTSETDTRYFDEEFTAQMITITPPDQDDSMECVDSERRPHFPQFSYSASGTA

`Oc1ccc(/C=C/c2cc(O)cc(O)c2)cc1` [RESVERATROL] was tested, and the Activity (Osteoblast [1]) was “Dose-dependent effect”, the Ratio (Osteoblast [2]) was 0.57 and the Activity (MC3T3-E1 [3]) was “Active”. The Ratio (Osteoblast [4]) was 1, the Activity [5] was “Active” and the Ratio (Osteoblast [6]) was 6.67. The Activity (MDA-MB-231 [7]) was 43.6%, the Activity (MC3T3-E1 [8]) was “Active” and the Ratio (Osteoblast [9]) was 3.16. For the same compound, the Activity (MCF7 [10]) was “Active”, the Ratio (Osteoblast [11]) was 0.46 and the Activity [12] was “Active”. The Ratio (Osteoblast [13]) was 0.27, the Activity (T47D) was “Active” and the Activity (MDA-MB-231 [14]) was “Active”. It also gave an Activity (MCF7 [15]) of 40%, a Ratio (Osteoblast [16]) of 4.41 and a Ratio (Osteoblast [17]) of 3.26.
